These results are taken from ChEMBL document CHEMBL1148340 (J Med Chem, 2004).

Data set [1] addresses T1, Human immunodeficiency virus type 1 reverse transcriptase (Human immunodeficiency virus 1, UniProt Q72547). Put plainly: Inhibitory concentration against wild type HIV-1/138Lys reverse transcriptase (RT) using [3H]dGTP as a radioligand. The method in brief:
(§1)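 Recombinant HIV-1 RT (IIIB-derived) or Glu138Lys mutant. Buffer: 50 mM Tris-HCl pH 7.8, 5 mM DTT, 150 mM KCl, 5 mM MgCl₂, 500 μM EDTA, 0.06% Triton X-100, with BSA. Incubated 37 °C, 30 min, then TCA/pyrophosphate precipitation on ice.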

In data set [2] the target is T1, Human immunodeficiency virus type 1 reverse transcriptase. The data set is described as follows: Inhibitory concentration against wild type HIV-1 reverse transcriptase (RT) using poly rC.dG as the template or primer. The method in brief:
as §1

The nature of data set [3]: Partition coefficient (logP). The following applies: octanol/water. It is filed as physicochemical.
Data set [4] deals with CCRF-CEM. The data set is described as follows: Effective concentration required to inhibit HIV-1 induced cytopathicity in human CEM cell lines. It is filed as functional, cell-based. Summed up: (§2)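 CEM cells at 4 × 10⁵/mL were infected with HIV-1 or HIV-2 at ~100 CCID₅₀ per mL. The cells were mixed 1:1 with serial compound dilutions. Giant cell formation was scored microscopically after 4 days. EC₅₀ is the concentration that inhibited virus-induced cytopathicity by 50%.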
(Cytopathic effects are the visible damage that an infection or toxin causes in cultured cells.)

Data set [5] has as its system CCRF-CEM. The data set is described as follows: Effective concentration required to inhibit HIV-2 induced cytopathicity in human CEM cell lines. It is filed as functional, cell-based. The method in brief:
as §2

For data set [6], the system named is CCRF-CEM. The data set is described as follows: Cytostatic concentration required to inhibit proliferation of CEM cells. It is filed as functional. The following applies: Homo sapiens. Summed up: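 CEM cells were cultured with serial compound dilutions alongside the antiviral assay. CC₅₀ is the concentration that inhibited cell proliferation by 50%.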
Data set [7] relates to MT4. Put plainly: Cytostatic concentration required to reduce MT-4 cell viability in mock-infected cell cultures. In kind it is functional. The note with it: Homo sapiens. Summed up: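 Mock-infected MT-4 cells at 3 × 10⁵/mL were exposed to compound dilutions. Viable cells were counted by trypan blue exclusion. CC₅₀ is the concentration that reduced the number of viable cells by 50%.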

The test system of data set [8] is MT4. The data set is described as follows: Effective concentration required to inhibit HIV-1 induced cytopathicity in human MT-4 cell lines. In kind it is functional, cell-based. Summed up:
(§3)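 MT-4 cells at 3 × 10⁵/mL were infected with HIV-1 or HIV-2 at ~100 CCID₅₀ per mL and mixed 1:1 with compound dilutions. After 5 days, HIV-induced cytopathicity was recorded by trypan blue dye exclusion. EC₅₀ is the concentration that reduced virus-induced loss of cell viability by 50%.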

For data set [9], the system named is MT4. Put plainly: Effective concentration required to inhibit HIV-2 induced cytopathicity in human MT-4 cell lines. It is filed as functional, cell-based. Summed up:
as §3

For data set [10], the system named is CCRF-CEM. The data set is described as follows: Effective concentration required to inhibit HIV-1E138K induced cytopathicity in human CEM cell lines.
The test system of data set [11] is Human immunodeficiency virus 1. The data set is described as follows: Anti-HIV activity against PFA-resistant mutant HIV-1W88G strain in P4/R5 cells. In kind it is functional, organism-based. The following applies: Human immunodeficiency virus 1, P4/R5. Summed up: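 HeLa-derived P4/R5 reporter cells (stable Tat-activated β-galactosidase under HIV LTR), 5×10^4 cells/mL, infected with HIV-1 LAI or W88G at MOI 0.05 TCID₅₀/mL. Drug added in 2- or 3-fold dilutions, in triplicate. At 48 h, lysis buffer and luminescent substrate added and β-galactosidase read by luminometer. EC₅₀ given as mean ± SD of five independent experiments (three in one case).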

The test system of data set [12] is Human immunodeficiency virus 1. Put plainly: Anti-HIV activity against wild type HIV-1(LAI) strain in P4/R5 cells. The note with it: Human immunodeficiency virus 1, P4/R5.

Regarding `Cc1cn([C@@H]2O[C@H](CO[Si](C)(C)C(C)(C)C)[C@@]3(OS(=O)(=O)C=C3N)[C@H]2O[Si](C)(C)C(C)(C)C)c(=O)n(C)c1=O`, the concentration for half-maximal inhibition (IC50) (usually the concentration needed to halve the response being measured) in data set [1] was over 100 µM; in data set [2], 3.1 µM.
For the molecule `CCOC(=O)P(=O)(O)OCCCn1c(=O)c(C)cn([C@@H]2O[C@H](CO[Si](C)(C)C(C)(C)C)[C@@]3(OS(=O)(=O)C=C3N)[C@H]2O[Si](C)(C)C(C)(C)C)c1=O`, in data set [3], the logP (in general, the decadic logarithm of the partition coefficient of the neutral form, usually between octanol and water) turned out to be 4.01. In addition, the EC50 (commonly the midpoint of the concentration-response curve) in [4] is 2.13 µM; in data set [5], over 50 µM; in data set [8], 4.23 µM; in data set [9], over 50 µM; in data set [10] it was 25 µM. Moreover, the CC50 – broadly, the concentration giving 50% cytotoxicity – in data set [6] turned out to be 135 µM; in [7], 84.3 µM. Moreover, the IC50 came to 293 µM in data set [1] and 6.3 µM in data set [2].
Take `COC(=O)P(=O)(O)OCCCn1c(=O)c(C)cn([C@@H]2O[C@H](CO[Si](C)(C)C(C)(C)C)[C@@]3(OS(=O)(=O)C=C3N)[C@H]2O[Si](C)(C)C(C)(C)C)c1=O`: the logP in data set [3] was found to be 4.01. Besides, the EC50 in [4] was 4.5 µM; in data set [5] it was over 50 µM; in [8], 20.1 µM; in data set [9], over 50 µM; in data set [10], over 50 µM. Also, the CC50 in data set [6] worked out at 146 µM; in data set [7], 55.5 µM. Also, the IC50 in data set [1] worked out at 394 µM; in data set [2], 4.7 µM.
`Cc1cn([C@@H]2O[C@H](CO[Si](C)(C)C(C)(C)C)[C@@]3(OS(=O)(=O)C=C3N)[C@H]2O[Si](C)(C)C(C)(C)C)c(=O)n(CCCOP(=O)(O)C(=O)O)c1=O`: the logP in data set [3] amounted to 0.63. The EC50 in data set [4] is 0.47 µM; in data set [5], over 50 µM; in data set [11], 0.16 µM; in data set [8], 0.82 µM; in [9] it was over 50 µM; in data set [12] it was 0.3 µM. The EC50 in data set [10] was at least 50 µM. Further, the CC50 in [6] was determined as 178 µM; in data set [7] it was 111 µM. Also, the values for the IC50 in [1] and in data set [2] were 437 µM and 3.7 µM, respectively.
As for `Cc1cn([C@@H]2O[C@H](CO[Si](C)(C)C(C)(C)C)[C@@]3(OS(=O)(=O)C=C3N)[C@H]2O[Si](C)(C)C(C)(C)C)c(=O)n(CCCOP(=O)(O)C(=O)OCc2ccccc2)c1=O`, in data set [3], the logP was 5.02. Moreover, the EC50 in data set [4] is 3 µM; in data set [5], over 50 µM; in data set [8], 1.26 µM; in [9] it was over 50 µM; in data set [10], 20 µM. Also, the CC50 in data set [6] was 138 µM; in data set [7], 84 µM. The results for the IC50 in data set [1] and in data set [2] were 312 µM and 3.8 µM, respectively.
Take `COC(=O)P(=O)(OC)OCCCn1c(=O)c(C)cn([C@@H]2O[C@H](CO[Si](C)(C)C(C)(C)C)[C@@]3(OS(=O)(=O)C=C3N)[C@H]2O[Si](C)(C)C(C)(C)C)c1=O` (some centres not stated): in data set [3], the logP amounted to 7.12. Moreover, the half-maximal effective concentration (EC50) in data set [4] is 0.08 µM; in [5] it was over 50 µM; in data set [8] it was 0.282 µM; in [9], over 10 µM; in [10] it was over 10 µM. Also, the figures for the cytotoxic concentration (CC50) in data set [6] and in [7] were 20.9 µM and 18.4 µM, respectively. The IC50 is over 500 µM in [1] and 11 µM in [2].
In the case of `Cc1cn([C@@H]2O[C@H](CO[Si](C)(C)C(C)(C)C)[C@@]3(OS(=O)(=O)C=C3N)[C@H]2O[Si](C)(C)C(C)(C)C)c(=O)n(CCCO)c1=O`, the logP in data set [3] worked out at 2.26. The EC50 is over 10 µM in [5]; 0.027 µM in data set [11]; over 2 µM in data set [9]; 0.043 µM in data set [12]; over 2 µM in data set [10]. Besides, half-maximal cytotoxicity in data set [7] (CC50) was put at 3.86 µM. The IC50 in data set [1] was over 100 µM; in [2] it was 8.1 µM.
`O=C(O)P(=O)(O)O` [FOSCARNET] came in with a logP in data set [3] of -0.56. For the same molecule, the EC50 in data set [4] was 121 µM; in data set [5] it was 105 µM; in data set [11], over 300 µM; in [8], 133 µM; in data set [9] it was 140 µM; in data set [12], 44 µM. Besides, the concentration giving a half-maximal response (EC50) in data set [10] was determined as 87 µM. Also, the CC50 in data set [7] stood at 230 µM.
